Hits are enriched below; roughly 4.9% of the tested compounds scored in any of these assays.
APP 5'UTR act: activators of APP 5'UTR luciferase reporter, primary screen, SH-SY5Y cells; SH-SY5Y APP 5'UTR luciferase reporter, luminescence; zero percent = DMSO vehicle wells; activation, % at 2 µM; 1% of 190,000 active; AID 1276, 2008;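 active = activation above a set limit, based on mean plus 3 SD of controls, cut at about 140% in these data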
STAT1 activator: STAT1 signaling activators, primary screen, cell-based, HTS, luciferase reporter. 2.6% of 200,000 active. NIH 3T3 STAT1-luciferase reporter, IFN-gamma, luminescence; 100% = IFN-gamma alone, no compound. AID 932, 2007. activation (% of control), % at 5.5 µM;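 active = activation above the screen-wide mean activation plus 3 SD, cut at about 130% in these data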
NF-kB expr up: activators of NF-kB expression in neurons, primary screen, cell-based, HTS; human neuronal cells, NF-kB reporter expression; stronger effect = higher value; fold change at 12.5 µM; 1.6% of 190,000 active; AID 1239, 2008; in the data active = fold change above about 3.3
STAT3 activator: IL-6 driven STAT3 reporter potentiators, primary screen, U3A cells, luciferase, luminescence, MLSCN library; IL-6 STAT3-luciferase reporter; 100% = signal with IL-6 EC80 alone; activation (% of control), % at 5.6 µM; 0.91% of 190,000 active; AID 871, 2007;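 active = activation above the screen-wide mean of compound activation plus 3 SD, cut at about 130% in these data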
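Material: STAT1-lacking human U3A cells, STAT3 luciferase reporter | Benchmarks: IL-6-only wells as 100% reference | Probe or stimulus: IL-6 (33 ng/mL) | Timing: Compound 1 h, then IL-6 6 h at 37 °C | Detection: Luminescence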
STAT1 inh: STAT1 signaling inhibitors, primary screen, cell-based, HTS, luciferase reporter; inhibition, % at 5.5 µM; 0.35% of 200,000 active; NIH 3T3 STAT1-luciferase reporter, IFN-gamma, luminescence;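 active = inhibition above a set limit, the mean inhibition across all tested compounds plus 3 SD, cut at about 34% in these data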
STAT3 inh: IL-6 driven STAT3 reporter inhibitors, primary screen, U3A cells, luciferase, luminescence, MLSCN library; AID 862, 2007; inhibition, % at 5.5 µM; 0.89% of 190,000 active; IL-6 STAT3-luciferase reporter; host cell line lacks STAT1;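 active = inhibition above the mean inhibition across all screened compounds plus 3 SD, cut at about 44% in these data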
STAT1 act conf: STAT1 signaling activators, confirmation, cell-based, HTS, luciferase reporter; NIH 3T3 STAT1-luciferase reporter, IFN-gamma potentiation, luminescence; 100% = IFN-gamma EC80 alone, no compound; 97% of 1,200 active; activation (% of control), % at 5.7 µM; shares compounds with STAT1 activator;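 active = activation above a set limit carried over from the earlier primary STAT1 screen, cut at about 140% in these data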
NFkB act STAT1ct: NF-kB reporter activators, TNF-alpha stimulated, counter-screen for STAT1 activator project, cell-based, HEK293T, luciferase luminescence; shares compounds with STAT1 activator; 100% = TNF-alpha with vehicle only; activation (% of control), % at 5.7 µM; 43% of 1,200 active; AID 1306, 2008;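 active = activation above the mean of solvent-only control wells plus 3 SD, set per campaign, cut at about 130% in these data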;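 also: TNF-alpha given at a submaximal dose yielding about 80% of full reporter signal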
STAT3 act 2: STAT3 reporter activation by STAT1 hits, confirmation, counter-screen for STAT1 activator project, U3A cells, luciferase, luminescence; shares compounds with STAT1 activator; IL-6; cells lack STAT1; 100 = IL-6 alone, no compound effect; activation (% of control), % at 5.7 µM; 46% of 1,200 active; AID 1316, 2008;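 active = activation above the solvent-only control well mean plus 3 SD, set per plate batch, cut at about 110% in these data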;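 also: higher means more STAT3 reporter activation so hits are non-selective activators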
A number is an active result; – = inactive; · = not tested or not shown.

SMILES | APP 5'UTR act | STAT1 activator | NF-kB expr up | STAT3 activator | STAT1 inh | STAT3 inh | STAT1 act conf | NFkB act STAT1ct | STAT3 act 2
O=C1C2CC=CCC2C(=O)N1c1ccc(N2CCN(c3ccccn3)CC2)c([N+](=O)[O-])c1 (stereo not drawn) | – | – | – | – | – | – | · | · | ·
CCC(C)NC(=O)c1cc2cc3ccc(OC)cc3nc2s1 (stereo not drawn) | 214 | 153 | 5 | – | – | – | 252 | – | –
CN(C)S(=O)(=O)c1cccc(-c2cn3cc(Cl)ccc3n2)c1 | – | – | – | – | – | – | · | · | ·
c1ccc(OCc2cc(-c3ccccc3)no2)cc1 | – | 152 | – | – | – | – | 169 | – | –
CCC(=O)Nc1nc(-c2ccc3c(c2)OCCO3)cs1 | 147 | 153 | 7.1 | – | – | – | 212 | 145 | –
O=C(O)Cn1ncc2ccccc2c1=O | – | – | – | – | – | – | · | · | ·
Cc1ccc(N/C=C(/C#N)c2ccsc2)cc1C | – | 193 | 5.2 | – | – | – | 235 | 156 | 125
Cc1nc(NC(=O)COC(=O)CCc2nc3ccccc3s2)c(Cl)cc1Cl | – | – | – | – | – | – | · | · | ·
CN(C)c1ccc(C(=O)/C=C/c2ccco2)cc1 | 204 | 168 | 5.6 | – | – | – | 178 | – | 122
CCN1CCN(c2cc(C)c3cc(NC(=S)N4CCCC(C)C4)ccc3n2)CC1 (stereo not drawn) | – | – | – | – | – | – | · | · | ·
CCC(=O)Nc1ccc2c(c1)ncn2-c1ccc(C)cc1 | – | 162 | – | – | – | – | 183 | 136 | 135
CC(C)CSc1nnc2c(n1)[nH]c1ccccc12 | – | 153 | 4.8 | – | – | – | 249 | – | –
O=C(NCc1cccnc1)c1cccs1 | – | – | – | – | – | – | · | · | ·
Cc1cc(C)n2nc(SCC(=O)N(C)c3c(N)n(Cc4ccccc4)c(=O)[nH]c3=O)nc2n1 | – | – | – | – | – | – | · | · | ·
C/C(=N\NC(=O)c1cccs1)C(C)(C)C | – | 158 | – | – | – | – | – | – | 113
COc1ccc(-n2c(C)cc(C(=O)Cn3nnc4ccccc4c3=O)c2C)cc1 | – | 155 | – | – | – | – | 176 | – | –
Cc1c(NC(=O)Nc2ccccc2Cl)c(=O)n(-c2ccccc2)n1C | – | – | – | – | – | – | · | · | ·
Cc1nc(Nc2ccccc2)sc1-c1ccccc1 | 187 | 193 | 8.8 | – | – | – | 242 | – | –
Cc1cc(C)nc(SC2=CS(=O)(=O)c3ccccc32)n1 | – | – | – | – | – | – | · | · | ·
c1ccc(-c2cc(-c3nc(-c4ccccn4)no3)c3ccccc3n2)cc1 | – | – | · | – | – | – | · | · | ·
N/C(=N\OC(=O)c1ccco1)c1ccc(Br)cc1 | 173 | 162 | 3.7 | – | – | – | 158 | – | –
Cc1ccc(/C=C/c2nnc(-c3ccc(C)cc3)o2)cc1 | – | – | – | – | – | – | · | · | ·
COc1ccc(C(=O)Nc2cc(C)on2)cc1 | – | – | – | – | – | – | · | · | ·
CC1CCN(c2ncnc3c2cnn3-c2ccccc2)CC1 | · | 154 | 4.5 | – | – | – | 246 | 136 | –
Clc1ccc(-n2ncc3c(N4CCCC4)ncnc32)cc1 | 161 | 184 | – | – | – | – | 207 | – | –
SMILES | APP 5'UTR act | STAT1 activator | NF-kB expr up | STAT3 activator | STAT1 inh | STAT3 inh | STAT1 act conf | NFkB act STAT1ct | STAT3 act 2
CCOc1ccccc1N1CC(C(=O)Nc2c(C)n(C)n(-c3ccccc3)c2=O)CC1=O (stereo not drawn) | – | – | – | – | – | – | · | · | ·
Fc1ccccc1Nc1n[nH]c(=S)s1 | – | – | – | – | – | – | · | · | ·
Cc1cc(NC(=O)Nc2ccccc2F)ccc1Br | 213 | 181 | 6.7 | – | – | – | 232 | 141 | 112
O=C(Nc1ccc2nc3ccccc3nc2c1)c1ccccc1 | 198 | 190 | 3.8 | – | – | – | 230 | 136 | –
O=C(CSc1nc2cccnc2n1Cc1ccccc1)NC1CCCCC1 | – | – | – | – | – | – | · | · | ·
N#C/C(=N\Nc1ccc(S(=O)(=O)N2CCCCC2)cc1)C(N)=S | – | – | – | – | – | – | · | · | ·
CC(C)CCNC(=O)C1CCCN1C(=O)NC1CCCCC1 (stereo not drawn) | – | – | – | – | – | – | · | · | ·
Cc1ccc(N=Nc2c(N)nn(-c3ccccc3)c2N)cc1 | – | 155 | 6 | – | – | – | 180 | 138 | –
NC(=O)c1ccsc1NC(=O)c1cccs1 | – | – | · | – | – | – | · | · | ·
CCN(CC(=O)Nc1ccc(N2CCOCC2)cc1)C(=O)c1ccc(C(F)(F)F)cc1 | – | – | – | – | – | – | · | · | ·
O=C(N/N=C/C=C/c1ccccc1)c1cccs1 | – | 157 | 3.5 | – | – | – | 165 | 137 | –
O=C(COc1ccc([N+](=O)[O-])cc1)Nc1ccncc1 | – | – | – | – | – | – | · | · | ·
COc1ccc(Oc2ccc3c(C(F)(F)F)cc(C(F)(F)F)nc3n2)cc1 | – | – | – | – | – | – | · | · | ·
CC(C)NC(=O)NC(=O)COc1ccc(Br)cc1Br | 203 | 179 | 5.1 | – | – | – | 235 | – | –
CCCn1c(C)cc(C(=O)COc2ccc(C)nc2[N+](=O)[O-])c1C | – | – | – | – | – | – | · | · | ·
COc1ccc(CC(=O)NNC(=O)CSc2ccc(C)cc2)cc1 | – | – | – | – | – | – | · | · | ·
CCN(c1ccc(NC(=O)COC(=O)c2ccc(S(=O)(=O)N3CCCC3)cc2)cc1)C(C)C | · | – | – | – | – | – | · | · | ·
Cc1nn(-c2ccccc2)c(Cl)c1/C=N/Nc1nc2ccccc2[nH]1 | – | 216 | – | – | – | – | 291 | – | –
COc1ccccc1OCc1cc(-c2ccccc2)no1 | – | 161 | 4.3 | – | – | – | 184 | 138 | –
CC(=O)c1ccc(NCC2COc3ccccc3O2)c([N+](=O)[O-])c1 (stereo not drawn) | 145 | 159 | – | – | – | – | 229 | 140 | 220
Cc1ccc(-n2c(C)cc(/C=C3\NC(=O)NC3=O)c2C)c(C)c1 | – | – | – | – | – | – | · | · | ·
C=CCn1c(C)cc(C(=O)COC(=O)c2ccc(N)c([N+](=O)[O-])c2)c1C | 211 | 164 | 4.4 | – | – | – | 243 | – | 112
O=C(COc1ccccc1)N/N=C/c1ccc(O[C@@H]2O[C@H](CO)[C@@H](O)[C@H](O)[C@H]2O)cc1 | – | – | – | – | – | – | · | · | ·
COc1ccc(/C=C/C(=O)OCC(=O)Nc2cc(C(F)(F)F)ccc2Cl)cc1 | – | – | – | – | – | – | · | · | ·
